According to ChEMBL document CHEMBL1938297, “Synthesis, radiofluorination and pharmacological evaluation of a fluoromethyl spirocyclic PET tracer for central σ1 receptors and comparison with fluoroalkyl homologs” (Bioorg Med Chem, 2012):

Tests used:
Cerebellum [1] = test: Biodistribution in CD1 mouse cerebellum at 300 kBq, iv after 30 mins by gamma counting; format: ADME, organism-based; details: in vivo, 0.5 h
Outline: (§1)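 Female CD-1 mice received [18F]1 (300 kBq) i.v.; 3–6 animals per time point anesthetized at 5, 30, 60 or 120 min p.i., blood and urine collected, animals euthanized by cervical dislocation, organs dissected and weighed. Radioactivity counted in a calibrated gamma counter; % ID/g = tissue counts / initial dose counts / tissue weight; means with SD.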

Mus musculus [2] = test: Biodistribution in CD1 mouse eye at 300 kBq, iv after 120 mins by gamma counting; format: ADME, organism-based; details: in vivo, 2 h; outline: as §1
Liver = test: Biodistribution in CD1 mouse liver at 300 kBq, iv after 30 mins by gamma counting; format: ADME, organism-based; details: in vivo, 0.5 h
Outline: (§2)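 Female CD-1 mice received the 18F tracer iv at 300 kBq in 0.9% NaCl containing 5% ethanol; 3–6 animals per time point (5, 30, 60, 120 min p.i.). Animals anaesthetized, blood and urine collected, killed by cervical luxation, organs dissected and weighed, counted in calibrated gamma counter. %ID/g = tissue counts / initial dose counts / tissue weight; mean with SD.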

Kidney [3] = test: Biodistribution in CD1 mouse kidney at 300 kBq, iv after 120 mins by gamma counting; format: ADME, organism-based; details: in vivo, 2 h; outline: as §2
[4] = Chemical stability of the compound in 0.01 M Tris-HCl at pH 7.4 assessed as compound remaining after 2 hrs by radio-HPLC/TLC analysis; format: physicochemical; details: read-out: Stability
Outline: (§3)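 Radiotracer incubated 120 min at 40 °C in 0.9% NaCl (pH 7.2), phosphate-saline (0.1 M sodium phosphate, 0.15 M NaCl, pH 7.2) or 0.01 M TRIS–HCl (pH 7.4 at 21 °C). Aliquots were taken at set times and analysed by radio-TLC on silica and by gradient radio-HPLC on RP-18 (MeCN/20 mM ammonium acetate, 254 nm), giving % unchanged tracer; n = 2.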

Mus musculus [5] = test: Biodistribution in CD1 mouse eye at 300 kBq, iv after 30 mins by gamma counting; format: ADME, organism-based; details: in vivo, 0.5 h; outline: as §1
Striatum = test: Biodistribution in CD1 mouse striatum in brain saggital section at 24 MBq, iv at 45 mins by autoradiography; format: ADME, organism-based; details: in vivo, 0.75 h
Outline: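 Ex vivo autoradiography: female CD-1 mouse given 18F tracer iv (24 MBq), killed 45 min p.i.; brain hemispheres frozen in isopentane (−35 °C), 12 µm sagittal cryostat sections thaw-mounted, air-dried and exposed to 18F-sensitive phosphor screens. Regional uptake compared with anterior olfactory bulb as nontarget region (target-to-nontarget ratio).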

Cerebellum [6] = test: Biodistribution in CD1 mouse cerebellum at 300 kBq, iv after 120 mins by gamma counting; format: ADME, organism-based; details: in vivo, 2 h; outline: as §1
[7] = Ratio of biodistribution in anterior olfactory bulb to facial nucleus in brain saggital section of CD1 mouse at 24 MBq, iv after 45 mins; format: ADME, organism-based; details: in vivo, 0.75 h
Outline: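 Female CD-1 mouse given 24 MBq radiotracer i.v. and killed at 45 min. The brain hemispheres were frozen in isopentane (−35 °C), cut into 12 µm sagittal cryosections and exposed to 18F-sensitive phosphor screens. Regional uptake was expressed as a target-to-nontarget ratio, with the anterior olfactory bulb as the nontarget reference.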

[8] = Chemical stability of the compound in phosphate-saline solution at pH 7.2 assessed as compound remaining after 2 hrs by radio-HPLC/TLC analysis; format: physicochemical; details: read-out: Stability; outline: as §3
Stomach = test: Biodistribution in CD1 mouse stomach at 300 kBq, iv after 5 mins by gamma counting; format: ADME, organism-based; details: in vivo; outline: as §2
Mus musculus [9] = test: Biodistribution in CD1 mouse thymus at 300 kBq, iv after 5 mins by gamma counting; format: ADME, organism-based; details: in vivo; outline: as §2
Mus musculus [10] = test: Biodistribution in CD1 mouse fat at 300 kBq, iv after 60 mins by gamma counting; format: ADME, organism-based, Adipose tissue; details: in vivo, 1 h; outline: as §1
[11] = Biodistribution in CD1 mouse intestinal content at 300 kBq, iv after 5 mins by gamma counting; format: ADME, organism-based, Intestine; details: in vivo; outline: as §2
Brain = test: Drug metabolism in CD1 mouse brain homogenates assessed as radiometabolites at 191 MBq, iv after 30 mins by radio-HPLC/TLC analysis; format: ADME, organism-based; details: in vivo, 0.5 h
Outline: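 Female CD-1 mice were injected with the radiotracer via the tail vein and killed at 30 or 60 min p.i. Whole brains (n = 2 per time) were homogenised in 50 mM TRIS–HCl pH 7.4 at 4 °C and extracted twice with ice-cold acetonitrile. Concentrated extracts were analysed by radio-HPLC and radio-TLC to give % parent versus radiometabolites.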

Blood = test: Biodistribution in CD1 mouse blood at 300 kBq, iv after 60 mins by gamma counting; format: ADME, organism-based; details: in vivo, 1 h; outline: as §1
Mus musculus [12] = test: Biodistribution in CD1 mouse facial nucleus in brain saggital section at 24 MBq, iv at 45 mins by autoradiography; format: ADME, organism-based; details: in vivo, 0.75 h
Outline: (§4)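 Female CD-1 mouse given [18F]1 (24 MBq) i.v. and sacrificed at 45 min. Brain hemispheres frozen in isopentane (−35 °C), cut into 12 µm sagittal cryosections, thaw-mounted, air-dried and exposed to 18F-sensitive storage phosphor screens. Anterior olfactory bulb served as nontarget region for target-to-nontarget ratios.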

Mus musculus [13] = test: Biodistribution in CD1 mouse adrenals at 300 kBq, iv after 120 mins by gamma counting; format: ADME, organism-based, Adrenal gland; details: in vivo, 2 h; outline: as §1
Mus musculus [14] = test: Biodistribution in CD1 mouse gonads at 300 kBq, iv after 120 mins by gamma counting; format: ADME, organism-based, Gonad; details: in vivo, 2 h; outline: as §1
Mus musculus [15] = test: Biodistribution in CD1 mouse dorsomedial hyphalmus in brain saggital section at 24 MBq, iv at 45 mins by autoradiography; format: ADME, organism-based; details: in vivo, 0.75 h; outline: as §4
Urinary bladder = test: Biodistribution in CD1 mouse bladder at 300 kBq, iv after 5 mins by gamma counting; format: ADME, organism-based; details: in vivo; outline: as §1
Kidney [16] = test: Biodistribution in CD1 mouse kidney at 300 kBq, iv after 60 mins by gamma counting; format: ADME, organism-based; details: in vivo, 1 h; outline: as §2
Mus musculus [17] = test: Biodistribution in CD1 mouse eye at 300 kBq, iv after 60 mins by gamma counting; format: ADME, organism-based; details: in vivo, 1 h; outline: as §1
Spleen = test: Biodistribution in CD1 mouse spleen at 300 kBq, iv after 120 mins by gamma counting; format: ADME, organism-based; details: in vivo, 2 h; outline: as §2
Pancreas = test: Biodistribution in CD1 mouse pancreas at 300 kBq, iv after 30 mins by gamma counting; format: ADME, organism-based; details: in vivo, 0.5 h; outline: as §2
[18] = Biodistribution in CD1 mouse urine at 300 kBq, iv after 120 mins by gamma counting; format: ADME, organism-based; details: in vivo, 2 h
Outline: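 Female CD-1 mice received 300 kBq of the radiotracer i.v.; 3–6 animals per time point were anaesthetised at 5, 30, 60 or 120 min p.i. Blood and urine were collected, animals were killed by cervical dislocation, and organs were dissected and weighed. Activity was counted in a calibrated gamma counter and expressed as % injected dose per g wet tissue, mean with SD.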

Mus musculus [19] = test: Biodistribution in CD1 mouse thymus at 300 kBq, iv after 30 mins by gamma counting; format: ADME, organism-based; details: in vivo, 0.5 h; outline: as §2
[20] = Octanol-phosphate buffer partition coefficient, log D of the compound at pH 7.2 by shake-flask method; format: physicochemical
Outline: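 Shake-flask distribution of the radioligand between n-octanol and aqueous buffer at pH 7.2, either phosphate buffer or phosphate-saline; n = 3.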

Mus musculus [21] = test: Biodistribution in CD1 mouse gonads at 300 kBq, iv after 5 mins by gamma counting; format: ADME, organism-based, Gonad; details: in vivo; outline: as §1
[22] = Biodistribution in CD1 mouse intestinal content at 300 kBq, iv after 60 mins by gamma counting; format: ADME, organism-based, Intestine; details: in vivo, 1 h; outline: as §2
Mus musculus [23] = test: Biodistribution in CD1 mouse thymus at 300 kBq, iv after 120 mins by gamma counting; format: ADME, organism-based; details: in vivo, 2 h; outline: as §2

[18F]CC1OC2(CCN(Cc3ccccc3)CC2)c2ccccc21 (stereo unspecified)
Drug uptake (Cerebellum [1]): 6.27 % ID/g
Drug uptake (Mus musculus [2]): 1.53 % ID/g
Drug uptake (Liver): 6.68 % ID/g
Drug uptake (Kidney [3]): 5.6 % ID/g
remaining at 2 h [4]: 100%
Drug uptake (Mus musculus [5]): 2 % ID/g
Drug uptake (Striatum): Active
Drug uptake (Cerebellum [6]): 4.02 % ID/g
Ratio [7]: 1.34
remaining at 2 h [8]: 96.5%
Drug uptake (Stomach): 2.62 % ID/g
Drug uptake (Mus musculus [9]): 3.61 % ID/g
Drug uptake (Mus musculus [10]): 2.02 % ID/g
Drug uptake [11]: 0.39 % ID/g
Drug metabolism (Brain): Active
Drug uptake (Blood): 0.16 % ID/g
Drug uptake (Mus musculus [12]): Active
Drug uptake (Mus musculus [13]): 6.6 % ID/g
Drug uptake (Mus musculus [14]): 3.55 % ID/g
Drug uptake (Mus musculus [15]): Active
Drug uptake (Urinary bladder): 1.51 % ID/g
Drug uptake (Kidney [16]): 6.03 % ID/g
Drug uptake (Mus musculus [17]): 0.87 % ID/g
Drug uptake (Spleen): 4.84 % ID/g
Drug uptake (Pancreas): 16.03 % ID/g
Drug uptake [18]: 56.46 % ID/g
Drug uptake (Mus musculus [19]): 4.83 % ID/g
logD [20]: 2.45
Drug uptake (Mus musculus [21]): 3.26 % ID/g
Drug uptake [22]: 0.32 % ID/g
Drug uptake (Mus musculus [23]): 2.52 % ID/g
